Compound activity: PubChem, several laboratories
Compounds with a hit are over-represented: about 4.1% of the library has one in this group of screens.
AHR act: activates the human aryl hydrocarbon receptor. P35869. AHR-responsive luciferase reporter cells, luminescence. activation, % at 5 µM. 320,000 compounds, 2.5% hits. AID 2796; in the data active = activation above about 47%;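 note: 0% = vehicle wells and 100% = reference agonist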
Target sequence (P35869 whole entry, looked up): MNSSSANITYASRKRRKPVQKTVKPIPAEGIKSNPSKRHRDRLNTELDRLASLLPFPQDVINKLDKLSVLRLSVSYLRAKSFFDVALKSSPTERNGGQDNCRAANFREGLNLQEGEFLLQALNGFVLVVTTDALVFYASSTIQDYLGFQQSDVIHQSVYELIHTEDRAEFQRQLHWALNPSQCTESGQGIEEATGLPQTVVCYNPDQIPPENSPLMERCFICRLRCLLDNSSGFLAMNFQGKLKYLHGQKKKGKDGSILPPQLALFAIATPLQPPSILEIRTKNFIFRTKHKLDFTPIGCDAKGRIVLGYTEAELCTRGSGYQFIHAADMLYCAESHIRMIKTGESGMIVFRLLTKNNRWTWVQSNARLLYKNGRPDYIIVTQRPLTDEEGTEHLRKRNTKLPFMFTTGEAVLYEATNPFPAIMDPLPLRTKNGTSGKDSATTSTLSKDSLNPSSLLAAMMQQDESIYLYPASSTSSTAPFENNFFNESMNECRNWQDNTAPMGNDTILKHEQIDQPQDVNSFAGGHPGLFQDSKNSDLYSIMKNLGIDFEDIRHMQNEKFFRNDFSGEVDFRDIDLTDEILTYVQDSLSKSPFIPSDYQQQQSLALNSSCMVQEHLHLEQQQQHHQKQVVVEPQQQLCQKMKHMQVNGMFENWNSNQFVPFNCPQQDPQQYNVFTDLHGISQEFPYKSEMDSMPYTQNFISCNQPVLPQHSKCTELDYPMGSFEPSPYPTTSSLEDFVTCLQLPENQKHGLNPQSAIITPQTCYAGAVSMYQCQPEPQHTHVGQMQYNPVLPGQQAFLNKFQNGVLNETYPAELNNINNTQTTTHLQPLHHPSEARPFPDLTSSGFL
Efflux pump mplx: inhibitors of Candida antifungal efflux pumps expressed in yeast | S. cerevisiae Candida pump triplex, Nile Red efflux | AID 485275 | inhibition, % at 10 µM | 330,000 compounds, 0.44% hits;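 active = plate passing quality check with inhibition over a set limit, or well fluorescence over plate mean plus 4 SD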;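 note: Nile Red retained in pooled yeast measured as flow cytometry median fluorescence; 0% = buffer negative control and 100% = Enniatin B positive control; higher means more Nile Red kept so more efflux inhibition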
TbMetRS inhib: Trypanosoma brucei MetRS inhibition | purified T. brucei MetRS, ATP depletion, Kinase-Glo luminescence | inhibition, % at 11.9 µM | 360,000 compounds, 0.4% hits | AID 624268;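 active = inhibition above a per-plate cutoff of the control wells' mean inhibition plus 3 SD, cut at about 5.5% in these data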;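 note: 0% = DMSO wells median and 100% = median of wells with control inhibitor compound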
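Test system – parasite MetRS enzyme · Reagent – substrates ATP, L-methionine and bulk Escherichia coli tRNA · Doses – 11.9 µM compound single dose, 0.9% DMSO · Times – 15 min enzyme-compound preincubation, 2 h reaction, 10 min detection, 25 °C · Signal – Kinase-Glo luminescence, ATP depletion format · Controls – DMSO-only wells as low control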
SMARCA2 activ: activators of SMARCA2 function | MG213 cells, MMTV-luciferase reporter, dexamethasone, overnight | activation, % at 9.1 µM | 370,000 compounds, 1% hits | AID 652017; in the data active = activation above about 7.8%;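 note: 0% = vehicle wells and 100% = reference activator wells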
TAG inh: reduces triacylglycerol accumulation in H9c2 cells. 230,000 compounds, 0.66% hits. inhibition, % at 12.5 µM. AID 651582. Nile Red lipid (TAG) fluorescence; cells loaded with 200 µM oleic acid;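 active = pattern-corrected inhibition of lipid staining of at least 50% with the nuclear-stain viability signal not falling by more than 50%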;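 note: 0% = DMSO wells and 100% = triacsin C control wells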
SMARCA2 act conf: SMARCA2 activation, confirmation screen; AID 652260; 3,500 compounds, 30% hits; activation, % at 9.1 µM; MG213 cells, MMTV-luciferase with dexamethasone, luminescence, overnight; MG213 cells expressing E1A, Rb sequestered; DMSO wells 0%, reference activator 100%; shares compounds with SMARCA2 activ;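 active = activation above its plate's cutoff, the mean activation of tested wells plus 3 SD, cut at about 7.9% in these data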
VP16 Luc act: counter-screen for SMARCA2 activators: GAL4-VP16 luciferase reporter activation; shares compounds with SMARCA2 activ; 3,500 compounds, 41% hits; AID 686939; activation, % at 9.1 µM; HEK293 GAL4-VP16 pG5luc reporter, luciferase luminescence; scaled: DMSO wells 0%, SAHA wells 100%;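 active = activation above the solvent-only control well mean plus 3 SD, averaged across control plates, cut at about 5.2% in these data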
* = called active by the depositor; . = not tested or not shown.

SMILES	AHR act	Efflux pump mplx	TbMetRS inhib	SMARCA2 activ	TAG inh	SMARCA2 act conf	VP16 Luc act
O=C(Oc1ccccc1C(=O)N1CCOCC1)c1ccccc1	0.9	0.0	-0.1	8.0*	.	0.1	-0.4
COC(=O)[C@]12C[C@H](CC(=O)N3CCN(C(=O)c4ccco4)CC3)C(=O)N(Cc3ccco3)C1=C[C@H](COCc1ccccc1)O[C@@H]2C	.	.	.	2.3	.	.	.
COc1c(C)cccc1C(=O)Nc1ccc(N2CCOCC2)c(Cl)c1	-4.2	0.3	-1.0	8.5*	19.3	3.5	14.4*
CCC(C)(C)C1CCC2(CC1)NC(=O)N(CC(=O)NCCc1c[nH]c3ccccc13)C2=O (stereo not drawn)	16.3	-0.1	0.3	8.1*	25.9	3.3	1.7
CC1(C(=O)OCc2cc(=O)n3cc(Br)ccc3n2)CC1(Cl)Cl (stereo not drawn)	8.9	0.8	-0.7	10.1*	3.4	9.4*	13.3*
Cc1ccc(NC(=O)c2sc3nc(C)cc(C)c3c2N)cc1	27.4	0.6	-1.1	9.9*	.	6.8	15.2*
CCNC(=O)N1CCN(c2ccc(N3CCN(Cc4ccccc4)[C@@H](C)C3)c(C)c2)[C@@H](C)C1	.	.	.	-6.4	.	.	.
O=C(Nc1ccccc1)c1cccc(NC(=O)c2ccco2)c1	7.6	-0.1	-0.2	0.7	6.1	.	.
COc1ccc(/C=C2\CC3(OC(=O)C4CCCCC4)CCCN2C3)cc1 (stereo not drawn)	.	.	.	-3.2	.	.	.
c1ccc(-c2ccc3c(n2)CCCN3Cc2ccccn2)cc1	.	.	.	8.9*	.	2.6	8.7*
O=C1CCC(C(=O)N2CCCCCC2)CN1Cc1cccc(C(F)(F)F)c1 (stereo not drawn)	-0.2	0.1	-0.1	9.2*	.	-0.3	-1.0
COc1ccc(Nc2nc(C)c(C(C)=O)s2)cc1	.	.	0.1	8.2*	.	2.2	10.2*
CC1(C(=O)OCC(=O)NC(=O)NCc2ccccc2)CC1(Cl)Cl (stereo not drawn)	-1.6	0.0	-0.1	-0.3	-0.3	.	.
C=CCOC(=O)N[C@H](c1cccc(OC)c1)[C@H](C)/C=C/CC(=O)OC	.	.	.	-0.7	.	.	.
CCN(Cc1cn(CC2CCCCC2)nn1)S(=O)(=O)c1ccccc1Br	.	.	.	-2.4	.	.	.
CCCCCCc1c[nH]c2ccc(O)c(-c3ccccc3)c12	.	.	.	-4.0	.	.	.
CC(=O)c1ccc(N2CCN(C(=S)NCCCN(C)C)CC2)cc1	-1.5	-0.1	0.0	8.2*	7.0	0.2	3.4
COc1ccc(-c2cc(C(=O)Nc3cc(OC)c(OC)c(OC)c3)[nH]n2)c(C)c1	.	.	-0.3	-0.7	15.0	.	.
Cn1c(NCc2ccccc2O)nc2ccccc21	-1.4	0.0	0.5	1.7	12.5	.	.
O=C(Nc1cccc(C(F)(F)F)c1)C(=O)N1CCCCC1	1.6	-0.1	-0.9	9.5*	-5.3	2.0	2.6
Cc1ccc(SC[C@H](CC(C)C)N2CCN(CCc3ccccc3)CCC2=O)cc1	.	.	-0.4	2.1	11.1	.	.
O=C(Nc1nc2ccccc2s1)c1ccc(F)cc1	18.7	-0.1	0.2	2.1	3.5	.	.
Cc1cccc(NCCC(=O)c2ccc([N+](=O)[O-])cc2)c1C	0.4	0.0	-0.9	0.0	-2.0	.	.
COc1ccc(Nc2c(-c3cc4ccccc4o3)nc3nc(C)cc(C)n23)cc1	.	.	-0.2	8.6*	.	0.2	1.5
COc1ccc(-n2c(SCC3CNC(=O)O3)nnc2-c2ccc(Cl)cc2)cc1 (stereo not drawn)	0.3	0.2	0.3	11.7*	7.3	1.1	-2.1
SMILES	AHR act	Efflux pump mplx	TbMetRS inhib	SMARCA2 activ	TAG inh	SMARCA2 act conf	VP16 Luc act
O=c1oc(-c2ccc(O)c(O)c2)cc2cccc(O)c12	22.0	-0.1	-1.0	8.5*	.	8.1*	13.0*
COc1ccc(NC(=O)c2ccccc2O)c(OC)c1	13.5	-0.4	-0.4	5.6	.	.	.
COc1ccc(C(=O)NNc2ccccc2)cc1	5.1	-0.3	0.4	10.2*	.	-0.7	-0.2
Cc1ccc(-n2c(Cc3cccs3)nnc2SCc2ccc(Br)cc2)cc1	.	.	.	-5.9	.	.	.
COC(=O)[C@]12C[C@H](CC(=O)N3CCC(c4ccccc4)CC3)C(=O)N(Cc3ccc4c(c3)OCO4)C1=C[C@H](COCc1ccccc1)O[C@@H]2C	.	.	.	-1.4	.	.	.
O=C(OC12CCCN(C1)/C(=C/c1ccccc1)C2)C1CCCCC1 (stereo not drawn)	.	.	.	-5.2	.	.	.
Cc1c(C)n(CCc2ccccc2)c2ncnc(NCCO)c12	43.9	0.3	-0.3	10.3*	.	8.4*	10.2*
COc1cc(/C=N/Nc2ccccn2)ccc1O	27.1	-0.2	-0.3	9.6*	17.3	7.5	10.3*
COc1ccc(Br)cc1CN(C)CC(=O)Nc1c(Cl)ccc(C)c1Cl	1.2	-0.1	-2.5	8.1*	.	-5.6	-0.4
COc1ccc2oc(=O)c(-c3nnc(N)s3)cc2c1	45.1	0.0	0.0	4.1	.	.	.
CCCCCCCCNS(=O)(=O)CC1NCc2cc(OC)ccc21 (stereo not drawn)	.	.	.	1.0	.	.	.
COc1ccc(CCNC(=O)c2cccn2C)cc1	3.2	1.2	-0.5	8.3*	-6.2	5.2	9.7*
Cc1ccc2oc(C(=O)Nc3nnc(CC(C)C)s3)c(C)c2c1	-4.4	-1.5	-0.8	-1.4	.	.	.
COc1ccccc1Nc1nc(-c2cccs2)cs1	42.8	-0.1	-0.9	8.4*	.	5.0	7.4*
COc1ccc(C(=O)Nc2cccc(NC(C)=O)c2)cc1	.	.	-0.2	5.4	-5.2	.	.
COc1cc2c(c(OC)c1OC)C1(CCCCC1)CC2NS(=O)(=O)C(C)C (stereo not drawn)	.	.	.	-1.7	.	.	.
C=COC(=O)CSc1nc(-c2cccs2)ccc1C#N	9.0	-0.2	-0.9	8.3*	.	6.3	9.3*
COc1cccc(NC(=O)CCC2CCN(C(=O)C3CC=CCC3)CC2)c1 (stereo not drawn)	3.3	0.5	-0.5	8.0*	.	-2.7	2.1
CCOC(=O)C1=C(C)c2ccccc2N(C(=O)OC)C1(C)C(=O)OCC (stereo not drawn)	.	0.0	-0.6	8.1*	-8.1	1.3	-0.7
COc1ccccc1OC(C)C(=O)Nc1ccc2c(c1)OCCO2 (stereo not drawn)	4.5	0.0	0.1	-1.9	.	.	.
COc1cccc(-c2nn3c(-c4cccc(C)c4)nnc3s2)c1	2.2	1.1	-1.4	10.5*	.	5.0	5.0
Cc1ccc2c(c1)sc[n+]2Cc1ccccc1	22.3	0.0	-1.1	10.1*	.	3.5	7.8*
CCOc1ccc(NC(=O)CC2C(=O)N(c3ccc(OC)cc3)C(=O)N2CCc2cccs2)cc1 (stereo not drawn)	6.1	-0.3	-0.3	-2.1	.	.	.
Cc1ccc(C(=O)N2CCCC(C(F)(F)F)C2)cc1S(=O)(=O)N1CCOCC1 (stereo not drawn)	0.1	0.0	-0.3	8.0*	-17.4	-0.8	0.0
Cc1ccccc1-n1c(C)nnc1SCC(=O)NNC(=O)c1ccccc1	0.3	0.5	0.1	8.0*	.	5.1	1.5
CC(C)CN(C)C(=O)CCc1nnc(Cc2cccc(C(F)(F)F)c2)o1	8.9	0.1	-0.3	8.4*	-5.3	6.1	5.2*
